Reference: ChEMBL document CHEMBL1150216, “Flavonol glycosides and steroidal saponins from the leaves of Cestrum nocturnum and their cytotoxicity” (J Nat Prod, 2001)
Values after ≈ are worked out from the molar mass of the structure shown.

What was measured:
HSC-2 = test: Cytotoxicity against human HSC2 cells after 24 by MTT assay; type: functional; conditions: read-out: LD50 (the source's name)
[1] = Cytotoxicity against human HGF cells after 24 by MTT assay; type: cell-based; conditions: read-out: LD50 (the source's name)
How it was run: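 Primary human gingival fibroblasts from a healthy person's gingival biopsy, explant-cultured in α-MEM with 30% FBS and antibiotics, used at passages 5–7. Cells were seeded at 6×10^3 into 96-well plates for 24 h, PBS-washed, and exposed to compound for 24 h. Viability was read by MTT (0.2 mg/mL, 4 h), DMSO lysis and A540, giving LD50 in µg/mL.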

Compound `C[C@@H]1CC[C@@]2(OC1)O[C@H]1C[C@H]3[C@@H]4CC=C5C[C@@H](O[C@@H]6O[C@H](CO)[C@H](O[C@@H]7O[C@H](CO)[C@@H](O)[C@H](O[C@@H]8OC[C@@H](O)[C@H](O)[C@H]8O)[C@H]7O[C@@H]7O[C@H](CO)[C@@H](O)[C@H](O)[C@H]7O)[C@H](O)[C@H]6O)[C@H](O)C[C@]5(C)[C@H]4CC[C@]3(C)[C@H]1[C@@H]2C` has a CC50 (HSC-2) of 12 µg/mL (≈ 11.4 µM) and a CC50 [1] of 37 µg/mL (≈ 35.3 µM).

Compound `C[C@@H]1CC[C@@]2(OC1)O[C@H]1C[C@H]3[C@@H]4CC=C5C[C@@H](O[C@@H]6O[C@H](CO)[C@H](O[C@@H]7O[C@H](CO)[C@@H](O)[C@H](O[C@@H]8OC[C@@H](O)[C@H](O)[C@H]8O)[C@H]7O[C@@H]7O[C@H](CO)[C@@H](O)[C@H](O[C@@H]8O[C@H](CO)[C@@H](O)[C@H](O)[C@H]8O)[C@H]7O)[C@H](O)[C@H]6O)[C@H](O)C[C@]5(C)[C@H]4CC[C@]3(C)[C@H]1[C@@H]2C` has a CC50 (HSC-2) of 2.7 µg/mL (≈ 2.23 µM) and a CC50 [1] of 31 µg/mL (≈ 25.6 µM).

In the case of `C[C@@H]1CC[C@@]2(OC1)O[C@H]1C[C@H]3[C@@H]4CC=C5C[C@@H](O[C@@H]6O[C@H](CO)[C@@H](O[C@@H]7O[C@@H](C)[C@H](O[C@@H]8O[C@@H](C)[C@H](O)[C@@H](O)[C@H]8O)[C@@H](O)[C@H]7O)[C@H](O)[C@H]6O[C@@H]6O[C@@H](C)[C@H](O)[C@@H](O)[C@H]6O)[C@H](O)C[C@]5(C)[C@H]4CC[C@]3(C)[C@H]1[C@@H]2C`, the CC50 (HSC-2) is reported as 5.5 µg/mL (≈ 5.33 µM) and the CC50 [1] is reported as 9.1 µg/mL (≈ 8.82 µM).

`C[C@@H]1CC[C@@]2(OC1)O[C@H]1C[C@H]3[C@@H]4CC=C5C[C@@H](O[C@@H]6O[C@H](CO)[C@H](O[C@@H]7O[C@H](CO)[C@@H](O)[C@H](O[C@@H]8OC[C@@H](O)[C@H](O)[C@H]8O)[C@H]7O[C@@H]7O[C@H](CO)[C@@H](O)[C@H](O)[C@H]7O)[C@H](O)[C@H]6O)[C@H](O)C[C@]5(C)[C@H]4CC[C@]3(C)[C@@]1(O)[C@@H]2C` gave a CC50 (HSC-2) of 13 µg/mL (≈ 12.2 µM) and a CC50 [1] of 58 µg/mL (≈ 54.5 µM).

With `C[C@@H]1CC[C@@]2(OC1)O[C@H]1[C@@H](O)[C@H]3[C@@H]4CC=C5C[C@@H](O[C@@H]6O[C@H](CO)[C@H](O[C@@H]7O[C@H](CO)[C@@H](O)[C@H](O[C@@H]8OC[C@@H](O)[C@H](O)[C@H]8O)[C@H]7O[C@@H]7O[C@H](CO)[C@@H](O)[C@H](O[C@@H]8O[C@H](CO)[C@@H](O)[C@H](O)[C@H]8O)[C@H]7O)[C@H](O)[C@H]6O)[C@H](O)C[C@]5(C)[C@H]4CC[C@]3(C)[C@H]1[C@@H]2C` the CC50 (HSC-2) was 4.4 µg/mL (≈ 3.59 µM) and the CC50 [1] was 22 µg/mL (≈ 17.9 µM).

In the case of `C[C@@H]1CC[C@@]2(OC1)O[C@H]1C[C@H]3[C@@H]4CC=C5C[C@@H](O[C@@H]6O[C@H](CO)[C@H](O[C@@H]7O[C@H](CO)[C@@H](O)[C@H](O[C@@H]8OC[C@@H](O)[C@H](O)[C@H]8O)[C@H]7O[C@@H]7O[C@H](CO)[C@@H](O)[C@H](O[C@@H]8O[C@H](CO)[C@@H](O)[C@H](O)[C@H]8O)[C@H]7O)[C@H](O)[C@H]6O)[C@H](O)C[C@]5(C)[C@H]4CC[C@]3(C)[C@@]1(O)[C@@H]2C`, the CC50 (HSC-2) is reported as 5.5 µg/mL (≈ 4.48 µM) and the CC50 [1] is reported as 34 µg/mL (≈ 27.7 µM).

Work on `C[C@@H]1O[C@@H](OC[C@H]2O[C@@H](Oc3c(-c4ccc(O)cc4)oc4cc(O)cc(O)c4c3=O)[C@H](O[C@@H]3OC[C@@H](O)[C@H](O)[C@H]3O)[C@@H](O)[C@@H]2O)[C@H](O)[C@H](O)[C@H]1O` [CAMELLIASIDE B] yielded a CC50 (HSC-2) of over 400 µg/mL and a CC50 [1] of over 400 µg/mL.

In the case of `C[C@@H]1CC[C@@]2(OC1)O[C@H]1C[C@H]3[C@@H]4CC=C5C[C@@H](O[C@@H]6O[C@H](CO)[C@@H](O[C@@H]7O[C@@H](C)[C@H](O[C@@H]8O[C@@H](C)[C@H](O)[C@@H](O)[C@H]8O)[C@@H](O)[C@H]7O)[C@H](O)[C@H]6O[C@@H]6O[C@@H](C)[C@H](O)[C@@H](O)[C@H]6O)CC[C@]5(C)[C@H]4CC[C@]3(C)[C@H]1[C@@H]2C` [PENNOGENIN RAHAMNOSYL CHACOTRIOSIDE], the CC50 (HSC-2) is reported as 2 µg/mL (≈ 1.97 µM) and the CC50 [1] is reported as 2.8 µg/mL (≈ 2.76 µM).
